In ChEMBL document CHEMBL1123363, “(5-Amino-1,3-dimethyl-1H-pyrazol-4-yl)(2-fluorophenyl)methanones . A series of novel potential antipsychotic agents” (J Med Chem, 1986):
Values belong to the compound of their own block, whether it stands above or below them.

What was measured:
Rattus norvegicus [1] = assay: Compound was tested for serum prolactin assay method in rats at 1 mg/kg dose after peroral administration; assay type: functional; details: route oral
Procedure, shortened: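 Seven-week-old male Sprague–Dawley rats, five per group, were dosed orally and killed by decapitation 1 h later. Serum prolactin from trunk blood was measured by radioimmunoassay with [125I]-PRL and expressed as % of control (mean ± SEM).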

Rattus norvegicus [2] = assay: Inhibition of conditional avoidance in rats after peroral administration; assay type: functional; details: po
Procedure, shortened: (§1)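 Fasted male Wistar rats (150–250 g) were trained to jump to a platform at a buzzer to avoid grid shock (1.1 mA/s). After oral dosing they were tested every 20 min for 6 h over 19 trials, 10 rats per dose, each rat used once. Peak effect was the mean of the four consecutive trials with the largest effect, computed from response latency. ED50 read graphically from at least three doses.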

Rattus norvegicus [3] = assay: Compound was tested for its affect on the accumulation of the dopamine metabolite homovanillic acid (HAV) in the rat striatum at 8 mg/kg dose after peroral administration; assay type: functional; details: route oral
Procedure, shortened: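 Male Long–Evans rats were dosed orally and decapitated 2 h later. Striatal HVA was isolated on Sephadex G-10 and measured spectrofluorometrically, expressed as % control ± SEM.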

[4] = target: Muscarinic acetylcholine receptor; assay: Binding affinity against muscarinic receptor in rat brain using [3H]- QNB; assay type: tissue-based
Procedure, shortened: (§2)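 Muscarinic sites in rat brain stem membranes (male Long-Evans, 150–250 g), labelled with [3H]quinuclidinyl benzilate at 0.03 nM final. Oxotremorine at 100 μM final served as the reference displacer. IC50 from four or five concentrations by nonlinear curve fitting.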

Rattus norvegicus [5] = species: Rattus norvegicus; assay: Effective dose required for inhibition of Sidman avoidance in rats; assay type: functional
Procedure, shortened: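 Mature male Long–Evans rats, trained on a modified Sidman avoidance schedule in lever-equipped operant chambers, were dosed orally and tested in 6-h sessions. Inhibition was expressed as % of each animal's own nondrug responding. At least three doses were given to four animals, with sessions at least 1 week apart. ED50 from nonlinear regression of dose–effect.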

[6] = target: Beta-2 adrenergic receptor (Rattus norvegicus, UniProt P10608); assay: Binding affinity against beta-2 adrenergic receptor in rat brain using [3H]DHA; assay type: tissue-based
Procedure, shortened: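 β2 binding on rat cerebellum membranes (male Long–Evans rats, 150–250 g) with [3H]dihydroalprenolol, 0.5 nM final. Nonspecific binding defined with (-)-alprenolol, 1 μM final. IC50 from four or five concentrations by nonlinear curve fit.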

[7] = target: Dopamine receptor (Rattus norvegicus) (UniProt P25115+P19020+P30729+P18901+P61169); assay: Compound was tested for its effect on norepinephrine turnover in rat at dose of 10+/-250 mg/kg; assay type: functional, organism-based; details: in the assay text read “64+/-250 mg/kg” for “10+/-250 mg/kg”
Procedure, shortened: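 Male Long-Evans rats were given vehicle or agent ip 30 min before α-methyl-p-tyrosine (250 mg/kg) and killed 4 h after it. Brain NE and DA were isolated on Sephadex G-10 and measured spectrofluorometrically. Values are percent of vehicle-treated, with at least five determinations per value.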

[8] = target: Muscarinic acetylcholine receptor; assay: Binding affinity against Muscarinic acetylcholine receptor in rat brain using [3H]- QNB; assay type: tissue-based; procedure, shortened: as §2
Rattus norvegicus [9] = assay: Compound was tested for its effect on Dopamine turnover in rat at dose of 64 mg/kg ip; assay type: functional; details: route intraperitoneal
Procedure, shortened: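 Rats were given compound or vehicle ip 30 min before α-methyl-p-tyrosine (250 mg/kg ip) and killed 4 h later. Brain NE and DA were measured spectrofluorometrically, with at least five determinations per value, and expressed as % of vehicle-treated levels ± SEM.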

Rattus norvegicus [10] = assay: Inhibition of conditional avoid in rats after peroral administration; assay type: functional; details: po; procedure, shortened: as §1
Rattus norvegicus [11] = assay: Suppression of conditional avoidance after peroral administration; assay type: functional; details: po; procedure, shortened: as §1
[12] = Inhibition of sidman avoidance in rats after peroral administration

Sequence of Beta-2 adrenergic receptor (P10608 whole entry): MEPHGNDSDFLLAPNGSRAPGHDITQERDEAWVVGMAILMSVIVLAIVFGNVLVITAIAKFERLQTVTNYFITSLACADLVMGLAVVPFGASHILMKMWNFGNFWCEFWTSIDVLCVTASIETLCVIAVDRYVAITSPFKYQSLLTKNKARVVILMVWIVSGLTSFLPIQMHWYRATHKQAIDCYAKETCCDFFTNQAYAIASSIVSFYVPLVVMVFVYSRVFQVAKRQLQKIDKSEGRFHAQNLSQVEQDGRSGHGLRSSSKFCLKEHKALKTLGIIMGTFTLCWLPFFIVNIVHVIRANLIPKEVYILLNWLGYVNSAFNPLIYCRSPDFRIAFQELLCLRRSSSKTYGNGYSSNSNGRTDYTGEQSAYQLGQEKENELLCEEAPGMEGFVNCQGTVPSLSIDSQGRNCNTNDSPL

SMILES: CCN(CC)CC(=O)Nc1c(C(=O)c2ccccc2F)c(C)nn1C
- Control (Rattus norvegicus [1]): 87.4%
- ED50 (Rattus norvegicus [2]): 18 mg/kg
- Control (Rattus norvegicus [3]): 131.9%

- IC50 [4]: > 10 µM
SMILES: Cc1nn(C)c(N)c1C(=O)c1ccccc1F
- ED50 (Rattus norvegicus [5]): 20 mg/kg

- IC50 [6]: > 10 µM
- Control [7]: 53.7%
- IC50 [8]: > 10 µM
- ED50 [12]: 21.3 mg/kg
SMILES: Cc1nn(C)c(NC(=O)CNCCCN2CCCCC2C)c1C(=O)c1ccccc1F (configuration not stated)
- Control (Rattus norvegicus [9]): 96.6%
- ED50 (Rattus norvegicus [10]): 43.5 mg/kg
- ED50 (Rattus norvegicus [11]): 43 mg/kg
